# In ChEMBL document CHEMBL3627671, “Novel derivatives of nitro-substituted salicylic acids: Synthesis, antimicrobial activity and cytotoxicity” (Bioorg Med Chem, 2015):
# Experiments:
# [1] = test system: Mycobacterium tuberculosis; test: Antimycobacterial activity against Mycobacterium tuberculosis H37Rv 331/88 after 14 days; format: functional; conditions: H37Rv 331/88, 336 h
# [2] = test system: Mycobacterium tuberculosis; test: Antimycobacterial activity against Mycobacterium tuberculosis H37Rv 331/88 after 21 days; format: functional; conditions: H37Rv 331/88, 504 h
# Mycobacterium avium [3] = test: Antimycobacterial activity against Mycobacterium avium 330/80 after 14 days; format: functional; conditions: 330/80, 336 h
# Mycobacterium avium [4] = test: Antimycobacterial activity against Mycobacterium avium 330/80 after 21 days; format: functional; conditions: 330/80, 504 h
# Mycobacterium kansasii [5] = test: Antimycobacterial activity against Mycobacterium kansasii 235/80 after 7 days; format: functional; conditions: 235/80, 168 h
# Outline: (§1)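 Šula's semisynthetic medium micromethod at 37 °C, read after 7, 14 and 21 days. The 1.0 McFarland suspension was diluted 10^-4. MIC determined. 6509/96 is a clinical isolate.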
# Mycobacterium kansasii [6] = test: Antimycobacterial activity against Mycobacterium kansasii 235/80 after 14 days; format: functional; conditions: 235/80, 336 h; outline: as §1
# Mycobacterium kansasii [7] = test: Antimycobacterial activity against Mycobacterium kansasii 235/80 after 21 days; format: functional; conditions: 235/80, 504 h; outline: as §1
# Mycobacterium kansasii [8] = test: Antimycobacterial activity against Mycobacterium kansasii 6509/96 after 7 days; format: functional; conditions: 6509/96, 168 h; outline: as §1
# Mycobacterium kansasii [9] = test: Antimycobacterial activity against Mycobacterium kansasii 6509/96 after 14 days; format: functional; conditions: 6509/96, 336 h; outline: as §1
# Mycobacterium kansasii [10] = test: Antimycobacterial activity against Mycobacterium kansasii 6509/96 after 21 days; format: functional; conditions: 6509/96, 504 h; outline: as §1
# Staphylococcus aureus [11] = test: Antibacterial activity against Staphylococcus aureus CCM 4516/08 after 24 hrs by microdilution broth method; format: functional; conditions: CCM 4516/08, 24 h
# Staphylococcus aureus [12] = test: Antibacterial activity against Staphylococcus aureus CCM 4516/08 after 48 hrs by microdilution broth method; format: functional; conditions: CCM 4516/08, 48 h
# Staphylococcus aureus [13] = test: Antibacterial activity against methicillin-resistant Staphylococcus aureus H 5996/08 after 24 hrs by microdilution broth method; format: functional; conditions: H 5996/08, 24 h
# Staphylococcus aureus [14] = test: Antibacterial activity against methicillin-resistant Staphylococcus aureus H 5996/08 after 48 hrs by microdilution broth method; format: functional; conditions: H 5996/08, 48 h
# [15] = test system: Staphylococcus epidermidis; test: Antibacterial activity against Staphylococcus epidermidis H 6966/08 after 24 hrs by microdilution broth method; format: functional; conditions: H 6966/08, 24 h
# Outline: (§2)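 Mueller-Hinton broth microdilution (modified M07-A07), pH 7.4 (±0.2). Compounds dissolved in DMSO, tested at final 500 to 0.49 µmol/L. Inoculum in sterile water matched to 0.5 McFarland. Incubated in the dark, humid atmosphere, 35 °C, read at 24 and 48 h visually and at 540 nm. MIC taken as ≥95% growth reduction (IC95) versus control.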
# [16] = test system: Staphylococcus epidermidis; test: Antibacterial activity against Staphylococcus epidermidis H 6966/08 after 48 hrs by microdilution broth method; format: functional; conditions: H 6966/08, 48 h; outline: as §2
# Enterococcus sp. [17] = test: Antibacterial activity against Enterococcus sp. J 14365/08 after 24 hrs by microdilution broth method; format: functional; conditions: J 14365/08, 24 h; outline: as §2
# Enterococcus sp. [18] = test: Antibacterial activity against Enterococcus sp. J 14365/08 after 48 hrs by microdilution broth method; format: functional; conditions: J 14365/08, 48 h; outline: as §2
# Escherichia coli [19] = test: Antibacterial activity against Escherichia coli CCM4517 after 24 hrs by microdilution broth method; format: functional; conditions: CCM4517, 24 h; outline: as §2
# Escherichia coli [20] = test: Antibacterial activity against Escherichia coli CCM4517 after 48 hrs by microdilution broth method; format: functional; conditions: CCM4517, 48 h; outline: as §2
# Klebsiella pneumoniae [21] = test: Antibacterial activity against Klebsiella pneumoniae D 11750/08 after 24 hrs by microdilution broth method; format: functional; conditions: D 11750/08, 24 h; outline: as §2
# Klebsiella pneumoniae [22] = test: Antibacterial activity against Klebsiella pneumoniae D 11750/08 after 48 hrs by microdilution broth method; format: functional; conditions: D 11750/08, 48 h; outline: as §2
# Klebsiella pneumoniae [23] = test: Antibacterial activity against ESBL-positive Klebsiella pneumoniae J 14368/08 after 24 hrs by microdilution broth method; format: functional; conditions: J 14368/08, 24 h; outline: as §2
# Klebsiella pneumoniae [24] = test: Antibacterial activity against ESBL-positive Klebsiella pneumoniae J 14368/08 after 48 hrs by microdilution broth method; format: functional; conditions: J 14368/08, 48 h; outline: as §2
# Pseudomonas aeruginosa [25] = test: Antibacterial activity against Pseudomonas aeruginosa CCM 1961 after 24 hrs by microdilution broth method; format: functional; conditions: CCM 1961, 24 h; outline: as §2
# Pseudomonas aeruginosa [26] = test: Antibacterial activity against Pseudomonas aeruginosa CCM 1961 after 48 hrs by microdilution broth method; format: functional; conditions: CCM 1961, 48 h; outline: as §2
# Candida albicans [27] = test: Antifungal activity against Candida albicans ATCC 44859 after 24 hrs by microdilution broth method; format: functional; conditions: ATCC 44859, 24 h
# Outline: (§3)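 CLSI M27-A3 broth microdilution in RPMI 1640 with glutamine, buffered to pH 7.0 with MOPS; DMSO diluent. Yeast inoculum 5 × 10^3 ± 0.2 CFU/mL. Moulds grown on Sabouraud agar 3–10 days before spore harvest, final inoculum 0.5-5 × 10^4 CFU/mL, checked in a Bürker chamber. Incubated dark, humid, 35 °C, read at 24 and 48 h visually and at 540 nm. MIC taken as ≥80% (yeasts) or ≥50% (filamentous) growth reduction versus control.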
# Candida albicans [28] = test: Antifungal activity against Candida albicans ATCC 44859 after 48 hrs by microdilution broth method; format: functional; conditions: ATCC 44859, 48 h; outline: as §3
# Candida tropicalis [29] = test: Antifungal activity against Candida tropicalis 156 after 24 hrs by microdilution broth method; format: functional; conditions: Candida tropicalis, 156, 24 h; outline: as §3
# Candida tropicalis [30] = test: Antifungal activity against Candida tropicalis 156 after 48 hrs by microdilution broth method; format: functional; conditions: Candida tropicalis, 156, 48 h; outline: as §3
# Pichia kudriavzevii [31] = test: Antifungal activity against Candida krusei E28 after 24 hrs by microdilution broth method; format: functional; conditions: E28, 24 h; outline: as §3
# Pichia kudriavzevii [32] = test: Antifungal activity against Candida krusei E28 after 48 hrs by microdilution broth method; format: functional; conditions: E28, 48 h; outline: as §3
# Nakaseomyces glabratus [33] = test: Antifungal activity against Candida glabrata 20/I after 24 hrs by microdilution broth method; format: functional; outline: as §3
# Nakaseomyces glabratus [34] = test: Antifungal activity against Candida glabrata 20/I after 48 hrs by microdilution broth method; format: functional; outline: as §3
# Trichosporon asahii [35] = test: Antifungal activity against Trichosporon asahii 1188 after 24 hrs by microdilution broth method; format: functional; conditions: Trichosporon asahii, 1188, 24 h; outline: as §3
# Trichosporon asahii [36] = test: Antifungal activity against Trichosporon asahii 1188 after 48 hrs by microdilution broth method; format: functional; conditions: Trichosporon asahii, 1188, 48 h; outline: as §3
# Aspergillus fumigatus [37] = test: Antifungal activity against Aspergillus fumigatus 231 after 24 hrs by microdilution broth method; format: functional; conditions: Aspergillus fumigatus, 231, 24 h; outline: as §3
# Aspergillus fumigatus [38] = test: Antifungal activity against Aspergillus fumigatus 231 after 48 hrs by microdilution broth method; format: functional; conditions: Aspergillus fumigatus, 231, 48 h; outline: as §3
# Lichtheimia corymbifera [39] = test: Antifungal activity against Absidia corymbifera 272 after 24 hrs by microdilution broth method; format: functional; conditions: Lichtheimia corymbifera, 272, 24 h; outline: as §3
# Lichtheimia corymbifera [40] = test: Antifungal activity against Absidia corymbifera 272 after 48 hrs by microdilution broth method; format: functional; conditions: Lichtheimia corymbifera, 272, 48 h; outline: as §3
# [41] = test system: Trichophyton mentagrophytes; test: Antifungal activity against Trichophyton mentagrophytes 445 after 24 hrs by microdilution broth method; format: functional; conditions: Trichophyton mentagrophytes, 445, 24 h
# [42] = test system: Trichophyton mentagrophytes; test: Antifungal activity against Trichophyton mentagrophytes 445 after 48 hrs by microdilution broth method; format: functional; conditions: Trichophyton mentagrophytes, 445, 48 h
# HepG2 = test: Cytotoxicity against human HepG2 cells after 24 hrs […]; format: cell-based; conditions: HepG2, 24 h
# [43] = Selectivity index, ratio of CI50 for human HepG2 cells to MIC100 for Mycobacterium tuberculosis H37Rv 331/88
compound,measurement,setting,value
O=C(Nc1ccc(C(F)(F)F)cc1)c1ccc([N+](=O)[O-])cc1O,MIC,[1],2 µM
same,MIC,[2],4 µM
same,MIC,Mycobacterium avium [3],32 µM
same,MIC,Mycobacterium avium [4],32 µM
same,MIC,Mycobacterium kansasii [5],2 µM
same,MIC,Mycobacterium kansasii [6],4 µM
same,MIC,Mycobacterium kansasii [7],8 µM
same,MIC,Mycobacterium kansasii [8],4 µM
same,MIC,Mycobacterium kansasii [9],8 µM
same,MIC,Mycobacterium kansasii [10],8 µM
same,MIC,Staphylococcus aureus [11],7.81 µM
same,MIC,Staphylococcus aureus [12],7.81 µM
same,MIC,Staphylococcus aureus [13],1.95 µM
same,MIC,Staphylococcus aureus [14],1.95 µM
same,MIC,[15],1.95 µM
same,MIC,[16],7.81 µM
same,MIC,Enterococcus sp. [17],250 µM
same,MIC,Enterococcus sp. [18],250 µM
same,MIC,Escherichia coli [19],500 µM
same,MIC,Escherichia coli [20],500 µM
same,MIC,Klebsiella pneumoniae [21],500 µM
same,MIC,Klebsiella pneumoniae [22],500 µM
same,MIC,Klebsiella pneumoniae [23],500 µM
same,MIC,Klebsiella pneumoniae [24],500 µM
same,MIC,Pseudomonas aeruginosa [25],> 500 µM
same,MIC,Pseudomonas aeruginosa [26],> 500 µM
same,MIC,Candida albicans [27],250 µM
same,MIC,Candida albicans [28],250 µM
same,MIC,Candida tropicalis [29],250 µM
same,MIC,Candida tropicalis [30],250 µM
same,MIC,Pichia kudriavzevii [31],62.5 µM
same,MIC,Pichia kudriavzevii [32],125 µM
same,MIC,Nakaseomyces glabratus [33],125 µM
same,MIC,Nakaseomyces glabratus [34],250 µM
same,MIC,Trichosporon asahii [35],31.2 µM
same,MIC,Trichosporon asahii [36],31.2 µM
same,MIC,Aspergillus fumigatus [37],31.2 µM
same,MIC,Aspergillus fumigatus [38],31.2 µM
same,MIC,Lichtheimia corymbifera [39],31.2 µM
same,MIC,Lichtheimia corymbifera [40],62.5 µM
same,MIC,[41],62.5 µM
same,MIC,[42],125 µM
same,IC50,HepG2,1200 nM
same,Selectivity Index,[43],0.3
